Activity calls are given as the source filed them. No cut-off for these calls is given here.
Key:
[1] = Solubility of the compound; type: physicochemical
[2] = test system: Escherichia coli; assay: Antibacterial activity against Escherichia coli DH5[alpha] assessed as growth inhibition at late exponential phase at 200 uM after 16 hrs; type: functional; details: for inhibition of growth at 200 µM: read-out: GI
How it was run: (§1)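 Compounds were made up as 50 mM DMSO stocks and diluted in LB medium to 200 µM. Cultures were grown at 37 °C with 600 rpm shaking. OD600 was read every 10 min for 16 h, with LB as the blank. Samples were run in triplicate, and growth curves were compared with cells given equal amounts of DMSO.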

[3] = Inhibition of RNA polymerase-sigma factor (unknown origin) interaction at 15 uM after 1 hr by ELISA
How it was run: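 ELISA: purified full-length σA (250 nM in PBS) was coated overnight at 4 °C, then blocked with 1% (w/v) BSA in PBS at room temperature. After PBS/Tween-20 washes, rabbit anti-GST (1:2000) and then HRP goat anti-rabbit (1:2000) were each applied for 1 h at room temperature. TMB substrate was added, shaken for 6 min at room temperature, and absorbance read at 600 nm.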

[4] = test system: Bacillus subtilis; assay: Antibacterial activity against Bacillus subtilis 168 assessed as growth inhibition at late exponential phase at 200 uM after 16 hrs; type: functional; details: for growth inhibition (GI): subsp. subtilis str. 168; for inhibition of growth at 200 µM: subsp. subtilis str. 168, 16 h, read-out: GI; how it was run: as §1

Compound	solubility [1]	inhibition [3] [%]	growth inhibition (GI) [2]	growth inhibition (GI) [4]	inhibition of growth at 200 µM [2] [%]	inhibition of growth at 200 µM [4] [%]
COc1cc(OC)c2c(-c3ccc(Br)cc3)c[nH]c2c1-c1nnc(-c2c(OC)cc(OC)c3c(-c4ccc(Br)cc4)c[nH]c23)o1		16.8	inactive	inactive		
COc1cc(OC)c2c(-c3ccccc3)c(-c3ccccc3)[nH]c2c1C(=O)C(=O)NNC(=O)C(=O)c1c(OC)cc(OC)c2c(-c3ccccc3)c(-c3ccccc3)[nH]c12	ND(Insoluble)					
COc1cc(OC)c2c(-c3ccc(Cl)cc3)c[nH]c2c1-c1nnc(-c2c(OC)cc(OC)c3c(-c4ccc(Cl)cc4)c[nH]c23)o1		17.8	inactive	inactive		
COc1cc(OC)c2c(-c3ccc(Br)cc3)c(C(=O)c3nnc(N(C)C)s3)[nH]c2c1		19		inactive	16.8	
COc1cc(OC)c2c(-c3ccc(Cl)cc3)c(C(=O)C(=O)NNC(=S)N(C)C)[nH]c2c1		20.4			47	32.5
COc1cc(OC)c2c(-c3ccc(Br)cc3)c(C(=O)C(=O)NNC(=S)N(C)C)[nH]c2c1		20.8			70	69.9
COc1cc(OC)c2c(-c3ccccc3)c(-c3ccccc3)[nH]c2c1C(=O)NNC(=O)C(=O)NNC(=O)c1c(OC)cc(OC)c2c(-c3ccccc3)c(-c3ccccc3)[nH]c12	ND(Insoluble)					
COc1cc(OC)c2c(-c3ccc(Cl)cc3)c[nH]c2c1C(=O)NNC(=O)c1c(OC)cc(OC)c2c(-c3ccc(Cl)cc3)c[nH]c12		62.6	inactive			29.8

More lines, main results first:

solubility [1]	inhibition [3] [%]	Compound	growth inhibition (GI) [2]	growth inhibition (GI) [4]	inhibition of growth at 200 µM [2] [%]	inhibition of growth at 200 µM [4] [%]
ND(Insoluble)		COc1cc(OC)c2c(-c3ccccc3)c(-c3ccccc3)[nH]c2c1-c1nnc(-c2nnc(-c3c(OC)cc(OC)c4c(-c5ccccc5)c(-c5ccccc5)[nH]c34)o2)o1				
ND(Insoluble)		COc1cc(OC)c2c(-c3ccccc3)c(-c3ccccc3)[nH]c2c1-c1nnc(-c2c(OC)cc(OC)c3c(-c4ccccc4)c(-c4ccccc4)[nH]c23)o1				
	39.5	COc1cc(OC)c2c(-c3ccc(Br)cc3)c[nH]c2c1C(=O)NNC(=O)c1c(OC)cc(OC)c2c(-c3ccc(Br)cc3)c[nH]c12			37.4	14.3
	17.2	COc1cc(OC)c2c(-c3ccc(Cl)cc3)c(C(=O)c3nnc(N(C)C)s3)[nH]c2c1		inactive	10.6	
ND(Insoluble)		COc1cc(OC)c2c(-c3ccccc3)c(-c3ccccc3)[nH]c2c1C(=O)NNC(=O)c1c(OC)cc(OC)c2c(-c3ccccc3)c(-c3ccccc3)[nH]c12				

From ChEMBL document CHEMBL3112520, “Synthesis and biological evaluation of 2,5-di(7-indolyl)-1,3,4-oxadiazoles, and 2- and 7-indolyl 2-(1,3,4-thiadiazolyl)ketones as antimicrobials” (Bioorg Med Chem, 2014)
